Screens: PubChem, several laboratories
T cell HTS: modulates CD8 T cell binding to vesicles; 2C CD8+ T cell-vesicle binding, flow cytometry; stronger effect = lower value; response (vesicle binding), % at 7 µM; 0.068% of 330,000 active; AID 2052;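 active = response, share of CD8 T cells binding vesicles, and their 90th percentile fluorescence all below set limits, cut at about 80% in these data, passing the limit was not always enough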;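 also: values below 100% mean blocked vesicle binding to the CD8+ T cells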
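Test system: purified 2C TCR transgenic mouse naive CD8+ T cells. Probe or stimulus: QL9-peptide-loaded Drosophila micro-vesicles bearing Ld, ICAM-1 and B7-1. Incubation: binding step 1.5 h, 37 °C, antibody labelling 20 min, ice. Measured by: flow cytometry of vesicle-bound cells.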
GRK2 inh: inhibitors of human GRK2 displacing RNA aptamer. P25098. bead flow cytometry, FAM-aptamer displacement from GRK2. inhibition of aptamer binding, % at 10 µM. 0.59% of 330,000 active;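 active = inhibition of aptamer binding above 40%, roughly 3 SD of noise, on plates passing a quality check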;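 also: median bead fluorescence of bound FAM aptamer so fluorescent compounds give negative values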
MEX-5 binding: C. elegans MEX-5 TCR-2 RNA binding activity; Q9XUB2; MEX-5/FITC-TCR2 RNA binding, fluorescence polarization; stronger effect = lower value; activity score (negative = inhibition of binding), % at 10 µM; 0.38% of 300,000 active; AID 1832;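 active = inhibition past about -25% in most replicates, and total fluorescence under double the plate's negative control median, limit read from the data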;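 also: 0% = DMSO and -100% = 5 µM competing unlabeled TCR2 RNA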
Target sequence (Q9XUB2 whole entry, looked up): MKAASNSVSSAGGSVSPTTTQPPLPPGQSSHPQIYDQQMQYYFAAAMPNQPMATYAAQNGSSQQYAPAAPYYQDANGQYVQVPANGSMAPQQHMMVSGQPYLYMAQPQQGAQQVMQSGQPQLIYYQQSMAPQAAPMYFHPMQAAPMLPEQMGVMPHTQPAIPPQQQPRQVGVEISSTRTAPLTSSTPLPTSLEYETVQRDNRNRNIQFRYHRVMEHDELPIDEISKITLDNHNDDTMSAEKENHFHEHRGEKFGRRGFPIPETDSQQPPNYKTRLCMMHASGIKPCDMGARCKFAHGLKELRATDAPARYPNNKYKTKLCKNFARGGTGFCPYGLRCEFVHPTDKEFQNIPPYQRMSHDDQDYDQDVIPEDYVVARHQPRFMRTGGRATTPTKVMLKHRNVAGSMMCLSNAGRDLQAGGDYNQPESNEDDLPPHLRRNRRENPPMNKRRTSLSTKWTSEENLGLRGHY
EBV gp42 inh: EBV gp42 inhibition. Fluorescence polarization binding assay, mP read-out. inhibition, % (tested at 21.74 µM). 0.42% of 220,000 active; in the data active = inhibition above about 50%
Target sequence (Q1HVG2 whole entry, looked up): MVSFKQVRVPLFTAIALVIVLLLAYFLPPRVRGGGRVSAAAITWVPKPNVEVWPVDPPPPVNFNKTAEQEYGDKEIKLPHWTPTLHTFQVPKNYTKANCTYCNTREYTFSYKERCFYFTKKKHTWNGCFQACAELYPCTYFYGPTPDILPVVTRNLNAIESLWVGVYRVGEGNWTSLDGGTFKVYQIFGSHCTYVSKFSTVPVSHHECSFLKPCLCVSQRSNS
Keap1-Nrf2 PPI: disrupts human Keap1 binding to Nrf2 peptide; Q14145; Keap1 Kelch-Nrf2 peptide fluorescence polarization, 1536-well; inhibition, % at 9.4 µM; 0.15% of 340,000 active; AID 504523; in the data active = inhibition above about 12%;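 also: human Keap1 Kelch domain with fluorescein labeled Nrf2 9mer peptide probe; 0% = neutral control wells and 100% = peptide positive control; higher means more block of Keap1 binding to Nrf2 peptide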
C-LANA FP: blocks KSHV LANA C-terminal domain binding to DNA. 0.078% of 340,000 active. MBP-C-LANA/FAM-LBS DNA binding, fluorescence polarization. inhibition, % at 9 µM. AID 504423;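 active = highest replicate inhibition at or above 60% at 9 µM, even if other replicates fall short; inactive = all replicates below 60% inhibition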;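 also: 0% = neutral control wells and 100% = 4 µM acridine orange control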
GRK2 inh confirm: confirmation of human GRK2 inhibitors displacing RNA aptamer | shares compounds with GRK2 inh | bead-bound GRK2, FAM-aptamer displacement, flow cytometry | aptamer displacement, % at 10 µM | 4% of 2,000 active | AID 504451;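 active = aptamer displacement above 40%, near three times the noise of non-fluorescent compounds, on plates passing quality checks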;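 also: negative values mostly reflect intrinsic compound fluorescence rather than true enhancement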
Aptamer quench 1: quenches fluorescent RNA aptamer, GRK2 hit artifact. shares compounds with GRK2 inh. Fluorescent RNA aptamer beads, quenching, flow cytometry; stronger effect = higher value. fluorescence change (kMESF span), kMESF (test concentration not listed). 110 tested, under 10 active;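 active = compounds whose bead fluorescence drops by more than 37 kMESF across the dose range, marking them as dye quenchers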
Aptamer quench SP: quenches fluorescent RNA aptamer, GRK2 hit artifact; shares compounds with GRK2 inh; 2,000 tested, under 10 active; AID 504580; Carboxyfluorescein RNA aptamer on beads, flow cytometry quenching; stronger effect = lower value; fluorescence response (% of DMSO), % at 10 µM;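 active = compounds that quench the bead-bound fluorescent RNA probe, cutting fluorescence to under half of the solvent control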;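 also: counterscreen run without GRK2 so only probe quenching by compound is measured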
GRK2 CP2: human GRK2 inhibition confirmation, cherry pick 2; AID 504782; bead-bound GRK2, FAM-aptamer displacement, flow cytometry; shares compounds with GRK2 inh; 360 tested, under 10 active; inhibition of aptamer binding, % at 10 µM;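 active = inhibition of aptamer binding above 40%, about triple the noise seen with nonglowing compounds, on plates passing quality control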;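 also: negative values mostly come from compounds that fluoresce themselves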
FAM quench CP2: quenches fluorescent RNA aptamer, GRK2 hit artifact | shares compounds with GRK2 inh | carboxyfluorescein RNA aptamer beads, flow cytometry quenching; stronger effect = lower value | fluorescence response vs DMSO, % at 10 µM | 360 tested, under 10 active | AID 588494;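 active = response vs DMSO under 50%, meaning signal dropped by over half, treated as fluorescence quencher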;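 also: labelled aptamer on streptavidin beads without GRK2 as a quench counter-screen; 100% = bead fluorescence of DMSO wells and lower means quenching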
FAM quench DR: counter-screen for GRK2 aptamer binding inhibitors: aptamer fluorescence quenching; shares compounds with GRK2 inh; Bead-bound FAM RNA aptamer fluorescence quenching, flow cytometry; stronger effect = lower value; fluorescence ratio to DMSO, % at 11.1 µM; 35 tested, under 10 active; AID 588496;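 active = compounds that dim the fluorescent label, raw bead signal shifting by over 33 units between lowest and highest dose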
Starred values were filed as active, the others as inactive; i = inactive; · = not tested or not shown. Hits are enriched below; roughly 1.3% of the tested compounds scored in any of these assays.

SMILES	T cell HTS	GRK2 inh	MEX-5 binding	EBV gp42 inh	Keap1-Nrf2 PPI	C-LANA FP	GRK2 inh confirm	Aptamer quench SP	others
CCCC(=O)Nc1nnc(SCC)s1	561	100*	-1	-7	5	0	·	·	GRK2 CP2=-16;FAM quench CP2=102
CCN(CC)S(=O)(=O)c1ccc(C(=O)OC2CCCCC2CN(C)C)cc1 (stereo unspecified)	407	70*	-1	-25	1	0	-3	99
COc1cc(/C=C2/SC(=S)N(C)C2=O)ccc1OC(=O)c1ccco1	395	5	2	-74	0	-5	·	·
CN1Cc2sc(N)c(C#N)c2CC1(C)C	241	52*	-23	4	-7	16	3	97
O=C(O)c1ccc(Nc2nc3ccccc3nc2NS(=O)(=O)c2cccs2)cc1	255	94*	0	·	-1	1	-7	96
CCN(CC(=O)Nc1c(F)cccc1F)C(=O)CC1CCCC1	232	0	0	·	-4	2	·	·
CN(C)c1cccc(C(=O)OCc2cc(=O)oc3cc(O)ccc23)c1	393	54*	-2	52*	4	7	55*	101	Aptamer quench 1=4
CCOc1ccccc1COC(=O)c1cccc(-n2cnnn2)c1	273	0	0	-11	-4	-1	·	·
CCCc1cc(=O)[nH]c(SCC(=O)c2c[nH]c3ccccc23)n1	317	59*	0	-11	6	2	-2	116
O=C(CSc1nc2ccccc2c(=O)n1-c1ccccc1)NC(=O)CN1CCCC1=O	253	70*	-3	13	2	4	50*	103	Aptamer quench 1=12;GRK2 CP2=28;FAM quench CP2=100;FAM quench DR=96
Cn1c(=O)c(C(=O)NNC(=O)c2cccc(Cl)c2)c(O)c2ccccc21	139	90*	-2	·	2	-2	65*	142	Aptamer quench 1=-35
COc1ccc(Cl)cc1NC(=O)c1nnn(CC(=O)Nc2ccc(C)c(C)c2)c1N	722	0	0	·	5	-1	·	·
NC(=O)c1sc2nc3c(cc2c1N)CCCCCC3	235	75*	3	-1	-2	2	9	96
Cn1c(-c2ccc3nc(N)sc3c2)nc2cc(N)ccc21	i	52*	-1	-31	1	-1	4	96
O=C(OC(C(=O)Nc1ccc(Cl)cc1C(F)(F)F)c1ccccc1)c1c(Cl)cccc1Cl (stereo unspecified)	164	3	-2	-38	-2	2	·	·
COc1cccc(C(=O)NCc2ccc3c(c2)cc(C)n3C)c1	330	84*	-5	0	6	1	0	96
NS(=O)(=O)c1ccc(NC(=O)CSC2=NC(=O)C(c3ccccc3)C(=O)N2)cc1 (stereo unspecified)	730	100*	-1	-16	-2	1	-1	101
Cc1ccccc1NS(=O)(=O)c1cc(C(=O)Nc2cccc(N(C)S(C)(=O)=O)c2)ccc1C	709	16	4	-14	4	0	-1	101
CCS(=O)(=O)c1ccc(-c2cccc(NC(=O)COc3ccccc3)c2)nn1	154	0	1	·	-5	-1	·	·
CCOc1ccc(NC(=O)C2CCCN2S(=O)(=O)c2ccc3c(c2)C(C)(C)C(=O)N3C)cc1 (stereo unspecified)	450	48*	-4	·	1	0	2	96
CCOc1ccc(OCCCC(=O)N(C)CC(=O)Nc2ccccc2Br)cc1	471	46*	·	·	-1	0	-2	106
COc1ccc(CNC(=O)C2CC(C)=C(C)CC2C(=O)O)cc1OC (stereo unspecified)	203	0	0	·	-3	1	·	·	GRK2 CP2=6;FAM quench CP2=98
COc1cc2c3c(c1OC)C1(C=CC(=O)C=C1)CC3N(C(=O)c1ccccc1)CC2 (stereo unspecified)	436	70*	-3	-7	-7	0	3	98
Cc1cc(=O)oc2cc(OC(C(=O)O)c3ccccc3)ccc12 (stereo unspecified)	206	84*	-1	·	-4	0	-25	214
CC(C(=O)Nc1ccc(S(=O)(=O)N2CCCC2)cc1)N1CCCC(C(N)=O)C1 (stereo unspecified)	·	·	·	·	0	1	·	·
SMILES	T cell HTS	GRK2 inh	MEX-5 binding	EBV gp42 inh	Keap1-Nrf2 PPI	C-LANA FP	GRK2 inh confirm	Aptamer quench SP	others
Cc1ccc(CSc2nnc(-c3ccc(S(=O)(=O)N4CCCC4)cc3)o2)cc1	262	59*	0	-10	3	0	-2	95
Cc1ccc(S(=O)(=O)Nc2ccccc2N2CCCCC2)cc1	313	1	·	·	-4	1	·	·
CN(Cc1cccc(F)c1)C(=O)c1cccc(S(=O)(=O)N2CCN(Cc3ccccc3)CC2)c1	249	2	0	·	1	0	·	·
COc1ccc(N2CCN(C(=O)c3ccccc3N(C)S(=O)(=O)c3ccccc3)CC2)cc1	210	0	1	·	-2	1	·	·
O=C(O)[C@H](Cc1ccccc1)NC(=O)N1CCN(c2ccc(F)cc2)CC1	417	93*	-2	0	-1	-3	1	102
CCCC(C)c1nnc(NC(=O)CCS(=O)(=O)c2ccccc2)s1 (stereo unspecified)	206	17	1	·	2	-2	13	98
CCc1sc(NC(=O)COC)nc1-c1ccccc1	235	0	0	41	-3	-1	·	·
Cc1ccc(C(=O)Nc2ccc(N3CCN(C)CC3)cc2)c(Cl)c1	189	49*	2	·	0	-1	-3	92
C/C(=N/NC(=O)CNC(=O)c1ccccn1)c1cccc([N+](=O)[O-])c1	165	0	-1	-9	-5	0	·	·
CCCN1CCN(C(=O)c2noc3c2COc2ccc(C)cc2-3)CC1	619	59*	2	·	6	0	-2	98
CCn1c(SCC(=O)OC)nc2sc3c(c2c1=O)CCC3	297	9	2	6	0	0	·	·	GRK2 CP2=14;FAM quench CP2=100
CC(=O)Nc1ccc(C(=O)CN2C(=O)NC3(CCCc4ccccc43)C2=O)c(F)c1 (stereo unspecified)	475	27	·	·	-2	3	0	104
COc1cc(Cl)c([C@@H]2C[C@H]3CN(c4ccccc4)C(=O)[C@]34CCCN24)cc1OC	266	70*	1	-4	0	1	0	97
